The structures appear in SMILES notation.

In the assay the target is DNA topoisomerase II (Homo sapiens) (UniProt P11388+Q02880). Nature of the assay: Compound tested for ability to form a cellular covalent topoisomerase II-DNA complex. Type of assay: functional. In short, it runs like this:
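Read-out is intracellular covalent topoisomerase II–DNA complex formation, scored as the percentage of cellular protein–DNA complex formed (PCPDCF). For CoMFA modelling the values were transformed to ln(PCPDCF + 1).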

For the molecule `C=CCN[C@@H]1c2cc3c(cc2[C@@H](c2cc(OC)c(O)c(OC)c2)[C@H]2C(=O)OC[C@@H]21)OCO3`, the Protein-DNA complex formation was found to be 84.1%.
As for `COc1cc([C@@H]2c3cc4c(cc3[C@@H](Nc3ccc(C#N)cc3)[C@H]3COC(=O)[C@H]23)OCO4)cc(OC)c1O`, the figure is 211%.
As for `CCOC(=O)CC[C@H](NC(=O)c1ccc(N[C@@H]2c3cc4c(cc3[C@@H](c3cc(OC)c(O)c(OC)c3)[C@H]3C(=O)OC[C@@H]32)OCO4)cc1)C(=O)OCC`, the figure is 83%.
As for `COc1cc([C@@H]2c3cc4c(cc3[C@@H](NC(=O)c3ccc(OC(C)=O)cc3)[C@H]3COC(=O)[C@H]23)OCO4)cc(OC)c1O`, the figure is 137%; as for `COc1cc([C@@H]2c3cc4c(cc3[C@@H](Nc3cnc5ccccc5c3)[C@H]3COC(=O)[C@H]23)OCO4)cc(OC)c1O`, 123%.
`COc1cc([C@@H]2c3cc4c(cc3[C@@H](N[C@@H](C)CO)[C@H]3COC(=O)[C@H]23)OCO4)cc(OC)c1O` returned a Protein-DNA complex formation of 162%.
As for `COc1cc([C@@H]2c3cc4c(cc3[C@@H](Nc3cccc(C#N)c3)[C@H]3COC(=O)[C@H]23)OCO4)cc(OC)c1O`, the figure is 137%; as for `COc1cc([C@@H]2c3cc4c(cc3[C@@H](NCc3cccc([N+](=O)[O-])c3)[C@H]3COC(=O)[C@H]23)OCO4)cc(OC)c1O`, 130%; as for `COc1cc([C@@H]2c3cc4c(cc3[C@@H](Nc3cccc(Cl)c3)[C@H]3COC(=O)[C@H]23)OCO4)cc(OC)c1O`, 51%.
As for `COc1cc([C@@H]2c3cc4c(cc3[C@@H](NCc3ccccc3[N+](=O)[O-])[C@H]3COC(=O)[C@H]23)OCO4)cc(OC)c1O`, the figure is 144%.
As for `COc1cc([C@@H]2c3cc4c(cc3[C@@H](Nc3cc(C(F)(F)F)cc(C(F)(F)F)c3)[C@H]3COC(=O)[C@H]23)OCO4)cc(OC)c1O`, the figure is 21%.
For `COc1cc([C@@H]2c3cc4c(cc3[C@@H](Oc3ccc(O)cc3)[C@H]3COC(=O)[C@H]23)OCO4)cc(OC)c1O`, the Protein-DNA complex formation was found to be 34%.
As for `COc1cc([C@@H]2c3cc4c(cc3[C@@H](OC(=O)c3cccc(N)c3)[C@H]3COC(=O)[C@H]23)OCO4)cc(OC)c1O`, the figure is 100%; as for `CCCN[C@@H]1c2cc3c(cc2[C@@H](c2cc(OC)c(O)c(OC)c2)[C@H]2C(=O)OC[C@@H]21)OCO3`, 69.7%; as for `COc1cc([C@@H]2c3cc4c(cc3[C@@H](NC(=O)c3cccc(N)c3)[C@H]3COC(=O)[C@H]23)OCO4)cc(OC)c1O`, 149%.
As for `COc1cc(CN[C@@H]2c3cc4c(cc3[C@@H](c3cc(OC)c(O)c(OC)c3)[C@H]3C(=O)OC[C@@H]32)OCO4)cc(OC)c1`, the figure is 144%.
`COc1cc([C@@H]2c3cc4c(cc3[C@@H](NCc3cccc(N)c3)[C@H]3COC(=O)[C@H]23)OCO4)cc(OC)c1O` had a Protein-DNA complex formation of 191%.
As for `COc1cc([C@@H]2c3cc4c(cc3[C@@H](NC(=O)c3cccc([N+](=O)[O-])c3)[C@H]3COC(=O)[C@H]23)OCO4)cc(OC)c1O`, the figure is 86%; as for `COc1cc([C@@H]2c3cc4c(cc3[C@@H](Nc3cccnc3)[C@H]3COC(=O)[C@H]23)OCO4)cc(OC)c1O`, 148%.
`COc1cc([C@@H]2c3cc4c(cc3[C@@H](Nc3ccccc3O)[C@H]3COC(=O)[C@H]23)OCO4)cc(OC)c1O` returned a Protein-DNA complex formation of 151%.
As for `COc1cc([C@@H]2c3cc4c(cc3[C@@H](Nc3ccccc3Cl)[C@H]3COC(=O)[C@H]23)OCO4)cc(OC)c1O`, the figure is 32%; as for `COc1cc([C@@H]2c3cc4c(cc3[C@@H](NC[C@H](C)O)[C@H]3COC(=O)[C@H]23)OCO4)cc(OC)c1O`, 167%.
With `COc1cc([C@@H]2c3cc4c(cc3[C@@H](NCc3cccc(F)c3)[C@H]3COC(=O)[C@H]23)OCO4)cc(OC)c1O`, the Protein-DNA complex formation was found to be 216%.
As for `COc1cc([C@@H]2c3cc4c(cc3[C@@H](O)[C@H]3COC(=O)[C@H]23)OCO4)cc(OC)c1O`, the figure is 42.2%; as for `COc1cc([C@@H]2c3cc4c(cc3[C@@H](NC(=O)c3cccc(F)c3)[C@H]3COC(=O)[C@H]23)OCO4)cc(OC)c1O`, 116%; as for `COc1cc([C@@H]2c3cc4c(cc3[C@@H](Nc3ccc(Br)cc3)[C@H]3COC(=O)[C@H]23)OCO4)cc(OC)c1O`, 179%.
As for `COc1cc([C@@H]2c3cc4c(cc3[C@@H](OC(=O)c3ccccc3)[C@H]3COC(=O)[C@H]23)OCO4)cc(OC)c1O`, the figure is 94%.
Consider `COc1cc([C@@H]2c3cc4c(cc3[C@@H](Nc3cc(N)ccc3O)[C@H]3COC(=O)[C@H]23)OCO4)cc(OC)c1O`, for which the Protein-DNA complex formation was determined as 11%.
For `COc1cc([C@@H]2c3cc4c(cc3[C@@H](Nc3ccc(O)cc3)[C@H]3COC(=O)[C@H]23)OCO4)cc(OC)c1O`, the Protein-DNA complex formation worked out at 211%.
As for `COc1cc([C@@H]2c3cc4c(cc3[C@@H](Oc3ccc(F)cc3)[C@H]3COC(=O)[C@H]23)OCO4)cc(OC)c1O`, the figure is 57%; as for `COC(=O)c1cc(N[C@@H]2c3cc4c(cc3[C@@H](c3cc(OC)c(O)c(OC)c3)[C@H]3C(=O)OC[C@@H]32)OCO4)cc(C(=O)OC)c1`, 50%; as for `COc1cccc(N[C@@H]2c3cc4c(cc3[C@@H](c3cc(OC)c(O)c(OC)c3)[C@H]3C(=O)OC[C@@H]32)OCO4)c1`, 104%.
As for `COc1cc([C@@H]2c3cc4c(cc3[C@@H](Nc3ccccn3)[C@H]3COC(=O)[C@H]23)OCO4)cc(OC)c1O`, the figure is 97%.

Source of the values: ChEMBL document CHEMBL1129534, “Antitumor agents. 163. Three-dimensional quantitative structure-activity relationship study of 4'-O-demethylepipodophyllotoxin analogs using the modified CoMFA/q2-GRS approach” (J Med Chem, 1996).
